{"source": "ChEMBL document CHEMBL3414428", "about": "“Bond-based bilinear indices for computational discovery of novel trypanosomicidal drug-like compounds through virtual screening” (Eur J Med Chem, 2015)", "key": {"J774": {"tested_on": "J774", "test": "Cytotoxicity against mouse J774 cells assessed as cell viability after 48 hrs by resazurin assay", "format": "cell-based", "settings": "J774, 48 h", "procedure,_shortened": "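J774 macrophages grown in RPMI 1640 with 10% heat-inactivated FBS, penicillin and streptomycin at 37 °C, 5% CO2, and harvested pre-confluence with trypsin. Seeded at 5x10^4 cells/well and left to attach 24 h. Exposed to a range of drug concentrations for 48 h. Resazurin solution (2 mM stock, in PBS pH 7) added for 3 h. Absorbance read at 490 and 595 nm with background subtracted. Triplicates; %C and IC50 calculated.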"}, "[1]": {"test": "Selectivity ratio of IC50 for mouse J774 cells to IC50 for epimastigote stage of Trypanosoma cruzi CL-B5", "format": "ADME, cell-based", "settings": "J774 cells versus Trypanosoma cruzi CL-B5 epimastigotes, read-out: Ratio IC50"}, "Trypanosoma cruzi": {"tested_on": "Trypanosoma cruzi", "test": "Trypanosomicidal activity against epimastigote stage of Trypanosoma cruzi CL-B5 after 72 hrs by beta-galactosidase reporter gene assay", "format": "functional, organism-based", "settings": "CL-B5, 72 h", "procedure,_shortened": "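Epimastigotes from cultures not yet in stationary phase, seeded at 2 x 10^5/mL with drugs at 28 °C for 72 h. CPRG then added (200 µM final) for 6 h at 37 °C and absorbance read at 595 nm. Each concentration tested in triplicate, two independent experiments; IC50 and AE% calculated.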"}}, "data": [{"smiles": "Oc1ccc(CCc2ccccc2)cc1", "values": [{"measurement": "IC50", "setting": "J774", "result": 407, "unit": "µM"}, {"measurement": "selectivity ratio", "setting": "[1]", "result": 3.3}, {"measurement": "IC50", "setting": "Trypanosoma cruzi", "result": 123, "unit": "µM"}]}, {"smiles": "COc1ccc(OC)c(CCc2ccccc2)c1", "values": [{"measurement": "IC50", "setting": "J774", "result": "> 256", "unit": "µM"}, {"measurement": "selectivity ratio", "setting": "[1]", "result": 5.5}, {"measurement": "IC50", "setting": "Trypanosoma cruzi", "result": 46.5, "unit": "µM"}]}, {"smiles": "COc1ccc(OC)c(C(=O)O)c1", "values": [{"measurement": "IC50", "setting": "J774", "result": "> 256", "unit": "µM"}, {"measurement": "IC50", "setting": "Trypanosoma cruzi", "result": "> 256", "unit": "µM"}]}, {"smiles": "COc1ccc(OC)c(CO)c1", "values": [{"measurement": "IC50", "setting": "J774", "result": "> 256", "unit": "µM"}, {"measurement": "IC50", "setting": "Trypanosoma cruzi", "result": "> 256", "unit": "µM"}]}, {"smiles": "C=Cc1cc(OC)ccc1OC", "values": [{"measurement": "IC50", "setting": "J774", "result": "> 256", "unit": "µM"}, {"measurement": "IC50", "setting": "Trypanosoma cruzi", "result": "> 256", "unit": "µM"}]}, {"smiles": "O=C(O)c1cc(O)ccc1O", "note": "[GENTISIC ACID]", "values": [{"measurement": "IC50", "setting": "J774", "result": "> 256", "unit": "µM"}, {"measurement": "IC50", "setting": "Trypanosoma cruzi", "result": "> 256", "unit": "µM"}]}, {"smiles": "Oc1ccc(O)cc1", "note": "[HYDROQUINONE]", "values": [{"measurement": "IC50", "setting": "J774", "result": 123, "unit": "µM"}, {"measurement": "selectivity ratio", "setting": "[1]", "result": 6.3}, {"measurement": "IC50", "setting": "Trypanosoma cruzi", "result": 19.5, "unit": "µM"}]}, {"smiles": "Oc1ccc(CCc2cccc(O)c2)cc1", "note": "[LUNULARIN]", "values": [{"measurement": "IC50", "setting": "J774", "result": "> 512", "unit": "µM"}, {"measurement": "selectivity ratio", "setting": "[1]", "result": 3.4}, {"measurement": "IC50", "setting": "Trypanosoma cruzi", "result": 152, "unit": "µM"}]}, {"smiles": "COC(=O)c1cc(O)ccc1O", "note": "[METHYL 2,5-DIHYDROXYBENZOATE]", "values": [{"measurement": "IC50", "setting": "J774", "result": "> 256", "unit": "µM"}, {"measurement": "selectivity ratio", "setting": "[1]", "result": 2.6}, {"measurement": "IC50", "setting": "Trypanosoma cruzi", "result": 98, "unit": "µM"}]}, {"smiles": "COC(=O)c1cc(O)cc(O)c1", "note": "[METHYL 3,5-DIHYDROXYBENZOATE]", "values": [{"measurement": "IC50", "setting": "J774", "result": "> 256", "unit": "µM"}, {"measurement": "IC50", "setting": "Trypanosoma cruzi", "result": "> 256", "unit": "µM"}]}]}
